The subject of one assay is HeLa. The assay is described as follows: Antiproliferative activity against human HeLa cells assessed as cell viability after 72 hrs by MTT assay. The class given is functional, cell-based. The gist of the method: (§1)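 A549 and HeLa cells grown in DMEM with 10% FBS and penicillin/streptomycin. Plated at 8 × 10^3 cells/well and held 18 h at 37 °C in 5% CO2. Medium replaced with compound in complete medium at varied concentrations for 72 h at 37 °C, then MTT read.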
A general note: Formazan colour is commonly taken as a measure of viable cells.

A further assay concerns A549. The experiment in a line: Antiproliferative activity against human A549 cells after 72 hrs by MTT assay. The class given is functional, cell-based. The note with it: A549, 72 h. In short, it runs like this: as §1
In a further assay the test system is HL-60. The experiment in a line: Antiproliferative activity against human HL60 cells after 72 hrs by MTT assay. The class given is functional, cell-based. The settings on record: HL-60, 72 h.
Assay [1] is described as follows: Inhibition of tubulin polymerization after 20 mins by turbidimetry.
Another assay concerns K562. The experiment in a line: Antiproliferative activity against human K562 cells after 72 hrs by MTT assay. The class given is functional, cell-based. The note with it: K562, 72 h.
For the next assay, the system named is Jurkat. The assay is described as follows: Antiproliferative activity against human Jurkat cells after 72 hrs by MTT assay. The class given is functional, cell-based.
Assay [2] is described as follows: Inhibition of tubulin polymerization after 20 mins by turbidimetry. In short, it runs like this:
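Tubulin (10 µM) in glutamate buffer was preincubated with varied compound concentrations at 30 °C, then cooled to 0 °C. GTP was added and the mixture warmed to 30 °C in cuvettes while turbidity was recorded.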

This passage reports IC50 and inhibition results from ChEMBL document CHEMBL1629488, “Synthesis and biological evaluation of 2-(3',4',5'-trimethoxybenzoyl)-3-aryl/arylaminobenzo[b]thiophene derivatives as a novel class of antiproliferative agents” (Eur J Med Chem, 2010).

In general, IC50 refers to the midpoint of a concentration-inhibition curve. Turning to `COc1cc(C(=O)c2sc3cc(C)ccc3c2Nc2ccc(C)cc2)cc(OC)c1OC`, the IC50 worked out at 0.98 µM with HeLa; 1.9 µM in the assay on A549; 1.9 µM in the assay with HL-60; 15 µM in assay [1]; 1.4 µM in the assay on K562; 2.5 µM with Jurkat.

In the case of `COc1ccc(Nc2c(C(=O)c3cc(OC)c(OC)c(OC)c3)sc3ccccc23)cc1`, the IC50 with HeLa is 7.7 µM; with A549, 9.3 µM; with HL-60, 3.7 µM; with K562, 2.9 µM; in the assay on Jurkat, 3.5 µM.

As to `COc1cc(C(=O)c2sc3ccccc3c2Nc2ccc(C)cc2)cc(OC)c1OC`, the IC50 in the assay with HeLa amounted to 3.5 µM; in the assay with A549, 2.6 µM; in the assay on HL-60, 4.6 µM; in the assay with K562, 1.6 µM; with Jurkat, 1.7 µM.

Regarding `COc1cc(C(=O)c2sc3ccccc3c2-c2ccc(C)cc2)cc(OC)c1OC`, the half-inhibitory concentration (IC50) in the assay with HeLa stood at 3.7 µM; with A549 it was 7.8 µM; with HL-60, 1.4 µM; in the assay with K562 it was 3.5 µM; in the assay with Jurkat, 3.3 µM.

Turning to `COc1ccc(-c2c(C(=O)c3cc(OC)c(OC)c(OC)c3)sc3ccccc23)cc1C`, the IC50 in the assay on HeLa, in the assay with A549, with HL-60, with K562 and in the assay with Jurkat was greater than 10 µM in each case.

As a reminder, the inhibition is how much of the control response was suppressed. Lower therefore signals a response near the control. For the molecule `CCOc1ccc(Nc2c(C(=O)c3cc(OC)c(OC)c(OC)c3)sc3cc(C)ccc23)cc1`, in assay [2], the inhibition turned out to be 50%. Moreover, the IC50 in the assay on HeLa worked out at 4.3 µM; with A549 it was 5.8 µM; in the assay on HL-60, 4 µM; with K562, 4.3 µM; in the assay on Jurkat, 5 µM.

Consider `COc1ccccc1-c1c(C(=O)c2cc(OC)c(OC)c(OC)c2)sc2ccccc12`, for which the IC50 with HeLa is 5 µM; with A549, greater than 10 µM; in the assay with HL-60, 2.9 µM; with K562, 3.4 µM; in the assay with Jurkat, 2.9 µM.

On to `COc1cc(C(=O)c2sc3ccccc3c2-c2ccc(Cl)cc2)cc(OC)c1OC`, for which the half-inhibitory concentration (IC50) in the assay on HeLa was found to be 5.2 µM; in the assay with A549, 7.5 µM; with HL-60 it was 3.3 µM; with K562, 4.2 µM; with Jurkat, 3.7 µM.

For `COc1cc(C(=O)c2sc3ccccc3c2Nc2ccc(Cl)cc2)cc(OC)c1OC`, the IC50 stood at 3.7 µM in the assay on HeLa; 3.1 µM in the assay with A549; 5.4 µM in the assay on HL-60; 1.1 µM with K562; 1.9 µM with Jurkat.

With `COc1cc(C(=O)c2sc3ccccc3c2-c2ccc(F)cc2)cc(OC)c1OC`, the IC50 in the assay with HeLa was determined as 3 µM; in the assay with A549 it was 3.2 µM; in the assay on HL-60 it was 3.2 µM; in the assay with K562, 2.1 µM; with Jurkat, 2.3 µM.

For `CCOc1ccc(-c2c(C(=O)c3cc(OC)c(OC)c(OC)c3)sc3ccccc23)cc1`, the IC50 in the assay with HeLa is 3 µM; with A549, 3.1 µM; in the assay with HL-60 it was 3.5 µM; in the assay on K562, 3.1 µM; in the assay with Jurkat, 4.1 µM.

For the molecule `COc1ccc(-c2c(C(=O)c3cc(OC)c(OC)c(OC)c3)sc3ccccc23)c(OC)c1`, the IC50 in the assay with HeLa came out at 3.9 µM; with A549, 5.8 µM; with HL-60, 4.6 µM; in the assay on K562, 4.1 µM; in the assay on Jurkat, 4 µM.

Turning to `COc1cc(C(=O)c2sc3ccccc3c2-c2ccccc2)cc(OC)c1OC`, the IC50 is 1.9 µM in the assay with HeLa; 5 µM in the assay on A549; 1.7 µM in the assay on HL-60; 2.1 µM with K562; 1.5 µM in the assay on Jurkat.

On to `COc1ccc(OC)c(-c2c(C(=O)c3cc(OC)c(OC)c(OC)c3)sc3ccccc23)c1`, for which the IC50 in the assay on A549, in the assay on HL-60, in the assay on K562 and with Jurkat was greater than 10 µM in each case.

For the molecule `COc1cc(C(=O)c2sc3ccccc3c2Nc2ccccc2)cc(OC)c1OC`, the IC50 with HeLa was found to be 2.7 µM; in the assay with A549 it was 3 µM; with HL-60, 5.2 µM; in the assay with K562 it was 2.3 µM; in the assay with Jurkat, 1.6 µM.

With `COc1ccc(-c2c(C(=O)c3cc(OC)c(OC)c(OC)c3)sc3ccccc23)cc1`, the IC50 in the assay on HeLa is 4.2 µM; in the assay on A549 it was 4.4 µM; with HL-60 it was 1.6 µM; in the assay on K562 it was 1.7 µM; with Jurkat it was 1.6 µM.

For the molecule `COc1cc(C(=O)c2sc3ccccc3c2-c2ccc(SC)cc2)cc(OC)c1OC`, the half-inhibitory concentration (IC50) in the assay on HeLa is 3.5 µM; with A549 it was 5.4 µM; in the assay on HL-60, 1.3 µM; with K562, 1.8 µM; with Jurkat it was 1.9 µM.
